Experimental data taken from ChEMBL document CHEMBL1122178, “N-Methylnalorphine: definition of N-allyl conformation for antagonism at the opiate receptor” (J Med Chem, 1982).

Key:
[1] = molecular target: T1, Opioid receptor (Mus musculus) (UniProt P42866+P32300+P33534); assay: Opioid receptors antagonist potency in reversing the effects of Met5E was determined in mouse isolated vas deferens; assay type: functional, tissue-based
In short: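 Electrically stimulated mouse isolated vas deferens. Antagonism is measured against agonist-induced effects, with Met⁵-enkephalin as the δ agonist. Antagonist potency is expressed as pA₂.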

[2] = molecular target: T1, Opioid receptor (Mus musculus); assay: Opioid receptors antagonist potency in reversing the effects of normorphine was determined in mouse isolated vas deferens; assay type: functional, tissue-based
Opioid receptor [3] = molecular target: T2, Opioid receptor (Mus musculus, UniProt P42866+P32300+P33534); assay: Concentration required to inhibit the stereospecific [3H]diprenorphine binding Opioid receptors in the absence of sodium(Na+) was determined in mouse isolated vas deferens; assay type: protein assay
Opioid receptor [4] = molecular target: T2, Opioid receptor; assay: Concentration required to inhibit the stereospecific [3H]diprenorphine binding Opioid receptors in the presence of sodium(Na+) was determined in mouse isolated vas deferens; assay type: protein assay

T1 sequence (P32300 whole entry, looked up): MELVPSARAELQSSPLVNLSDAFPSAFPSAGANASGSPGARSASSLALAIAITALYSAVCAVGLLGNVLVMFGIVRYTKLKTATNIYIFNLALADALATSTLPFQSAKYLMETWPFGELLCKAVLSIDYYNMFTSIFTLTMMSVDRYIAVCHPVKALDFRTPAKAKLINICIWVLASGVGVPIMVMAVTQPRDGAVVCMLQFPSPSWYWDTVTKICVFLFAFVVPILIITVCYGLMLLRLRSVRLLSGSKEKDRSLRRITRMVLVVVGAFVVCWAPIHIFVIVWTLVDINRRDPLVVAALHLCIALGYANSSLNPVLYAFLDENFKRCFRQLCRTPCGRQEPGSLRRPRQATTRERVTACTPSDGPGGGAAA
T1 sequence (P33534 whole entry, looked up): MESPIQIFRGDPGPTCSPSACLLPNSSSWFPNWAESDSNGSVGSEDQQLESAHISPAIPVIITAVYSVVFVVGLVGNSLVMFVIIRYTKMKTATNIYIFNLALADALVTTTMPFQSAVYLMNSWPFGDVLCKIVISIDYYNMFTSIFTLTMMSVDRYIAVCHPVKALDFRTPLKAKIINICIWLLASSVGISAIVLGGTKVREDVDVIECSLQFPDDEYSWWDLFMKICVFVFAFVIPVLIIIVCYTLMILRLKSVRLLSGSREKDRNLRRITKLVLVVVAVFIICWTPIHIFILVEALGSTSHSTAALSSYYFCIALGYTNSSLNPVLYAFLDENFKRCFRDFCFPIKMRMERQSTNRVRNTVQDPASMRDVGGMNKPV
T1 sequence (P42866 whole entry, looked up): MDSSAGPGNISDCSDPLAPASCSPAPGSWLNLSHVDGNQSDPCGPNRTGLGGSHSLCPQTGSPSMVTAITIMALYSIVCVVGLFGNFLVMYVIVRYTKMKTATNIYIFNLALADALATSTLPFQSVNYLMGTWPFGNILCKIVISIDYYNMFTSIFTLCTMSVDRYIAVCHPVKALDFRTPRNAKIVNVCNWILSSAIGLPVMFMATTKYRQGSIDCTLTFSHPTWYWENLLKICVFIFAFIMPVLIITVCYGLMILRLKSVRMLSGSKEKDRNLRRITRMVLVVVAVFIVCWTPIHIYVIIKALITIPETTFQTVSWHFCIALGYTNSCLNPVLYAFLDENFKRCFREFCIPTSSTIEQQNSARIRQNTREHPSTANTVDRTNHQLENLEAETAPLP

Compound | Concentration [1] | Concentration [2] | IC50 (Opioid receptor [3]) | IC50 (Opioid receptor [4])
C=CC[N+]1(C)CC[C@]23c4c5ccc(O)c4O[C@H]2[C@@H](O)C=CC3[C@H]1C5 (stereo in doubt; A) | > 22 µM | 1250 nM |  | 
C=CC[N+]1(C)CC[C@]23c4c5ccc(O)c4O[C@H]2[C@@H](O)C=CC3[C@H]1C5.[I-] (stereo in doubt; B) |  |  | 0.44 µM | 0.51 µM
C=CC[N+]1(C)CC[C@]23c4c5ccc(O)c4O[C@H]2[C@@H](O)C=CC3[C@H]1C5.[I-] (stereo in doubt; A) |  |  | 8.5 µM | 11.5 µM
C=CCN1CC[C@]23c4c5ccc(O)c4O[C@H]2[C@@H](O)C=C[C@H]3[C@H]1C5 | 0.286 µM | 22.4 nM |  | 
C=CC[N+]1(C)CC[C@]23c4c5ccc(O)c4O[C@H]2[C@@H](O)C=CC3[C@H]1C5 (stereo in doubt; B) | 4.92 µM | 59.2 nM |  | 
